ChEMBL document CHEMBL4715925, “Sulfamoylbenzamide-based Capsid Assembly Modulators for Selective Inhibition of Hepatitis B Viral Replication” (ACS Med Chem Lett, 2021)

Assays:
[1] = tested on: Hepatitis B virus; assay: Antiviral activity against Hepatitis B genotype D virus infected in HepG2 2.2.15 cells assessed as inhibition of viral DNA incubated for 5 days by qPCR analysis; type: functional, cell-based; conditions: HepG2 2.2.15, 120 h
Method in brief: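 HepG2.2.15 cells were incubated with compound for 5 days. HBV DNA was then purified from the culture supernatant and quantified by real-time PCR.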

[2] = Cytotoxicity against human HepG2 2.2.15 cells assessed as reduction in cell viability incubated for 5 days by MTT assay; type: cell-based; conditions: time 5 day
Method in brief: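 HepG2.2.15 cells were incubated with compound, then cell viability was measured. Mean ± SD of three independent experiments.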

[3] = Selectivity index, ratio of CC50 for human […] cells to EC50 for Hepatitis B virus; type: toxicity; conditions: read-out: Ratio CC50/EC50

Row | EC50 [1] [µM] | Structure (SMILES) | CC50 at 120 h [2] [µM] | selectivity ratio [3]
1 | 2.18 | Nc1cc(F)c(S(=O)(=O)N2CCC(O)CC2)cc1C(=O)Nc1ccc(F)c(C(F)(F)F)c1 | 47.3 | 21.7
2 | > 3.3 | Nc1cc(F)c(S(=O)(=O)N2CCC(O)CC2)cc1C(=O)Nc1ccc(C(F)(F)F)c(F)c1 | 5.9 | –
3 | 1.08 | N#Cc1cc(NC(=O)c2cc(S(=O)(=O)N3CCC(O)CC3)c(F)cc2N)ccc1F | > 900 | > 833
4 | 0.83 | Nc1cc(F)c(S(=O)(=O)N2CCC(O)CC2)cc1C(=O)Nc1ccc(F)c(Cl)c1 | 18.5 | 22.3
5 | 1.04 | O=C(Nc1cc(F)c(F)c(F)c1)c1ccc(F)c(S(=O)(=O)N2CCC(O)CC2)c1 | 8.6 | 8.3
6 | 0.27 | Nc1cc(F)c(S(=O)(=O)N2CCC(O)CC2)cc1C(=O)Nc1cc(F)c(F)c(F)c1 | 19.7 | 73
7 | > 3.3 | N#Cc1cc(NC(=O)c2cc(S(=O)(=O)N3CCC(O)CC3)c(F)cc2N)ccc1Cl | > 900 | –
8 | 0.57 | Nc1cc(F)c(S(=O)(=O)N2CCC(O)CC2)cc1C(=O)Nc1ccc(F)cc1 | 45.8 | 80.4
